SENP7 inh – SENP7 protease inhibitors, primary screen, biochemical, luminescence, uHTS | recombinant SENP7, Z-RLRGG-aminoluciferin luminescence, 40 min | Sentrin-specific protease 7 (Homo sapiens), Q9BQF6 | inhibition, % at 5 µM | 330,000 tested, 1.5% active;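 active = inhibition above about 50% at the single test dose, limit read from the data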
SENP1 FRET inh – human SENP1 catalytic domain inhibitors, primary screen, biochemical, FRET, uHTS; recombinant SENP1 catalytic domain, CyPet-SUMO1-YPet FRET cleavage; 360,000 tested, 0.21% active; AID 624204, 2012; Sentrin-specific protease 1 (Homo sapiens), Q9P0U3; inhibition, % at 10 µM;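 active = inhibition at least 30% at 10 µM, raw YFP signal under a set limit, fluorescence ratio 0.5 to 1.5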
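Test system: hSENP1 catalytic domain, recombinant; Amount: 20 pM final SENP1 enzyme; Medium: Tris pH 8 buffer plus EDTA, NaCl, BME, BSA, NP40, catalase; Schedule: 50 min enzyme reaction, room temperature, light-protected; Technique: FRET fluorescence in CFP and YFP emission channels; Controls: no-enzyme wells low, DMSO-plus-enzyme wells high control.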
SENP8 block-1 – human SENP8 protease inhibitors, primary screen, biochemical, fluorescence, Nedd8 protein substrate, uHTS | recombinant SENP8 | Sentrin-specific protease 8 (Homo sapiens), Q96LD8 | inhibition, % at 20 µM | 360,000 tested, 0.64% active | AID 602440, 2012; in the data active = inhibition mostly above about 40%, no sharp cut-off; inactive = mostly below about 27%
Target sequence (Q96LD8 whole entry, looked up): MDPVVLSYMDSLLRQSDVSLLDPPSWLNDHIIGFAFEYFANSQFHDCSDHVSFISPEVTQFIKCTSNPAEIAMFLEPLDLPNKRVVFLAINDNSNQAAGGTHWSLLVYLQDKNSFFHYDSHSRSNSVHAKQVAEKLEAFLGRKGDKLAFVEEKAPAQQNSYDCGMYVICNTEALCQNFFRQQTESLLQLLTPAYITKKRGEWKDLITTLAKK
SENP6 block – SENP6 protease inhibitors, primary screen, biochemical, luminescence, uHTS. Sentrin-specific protease 6 (Homo sapiens), Q9GZR1. 330,000 tested, 1.8% active. Recombinant SENP6 catalytic domain, aminoluciferin luminescence. inhibition, % at 10 µM;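 active = inhibition above about 50% at the single tested dose, limit read from the data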
SENP8 block-2 – SENP8 protease inhibitors, primary screen, biochemical, luminescence; purified SENP8, Z-RLRGG-aminoluciferin cleavage; 330,000 tested, 1.2% active; inhibition, % at 10 µM; in the data active = inhibition above about 50%
SENP8 confirm – SENP8 protease inhibitors, retest, confirmation, biochemical, luminescence, single concentration | inhibition, % at 12.5 µM | Recombinant SENP8, Z-RLRGG-aminoluciferin luminescence, 60 min | 6,200 tested, 40% active | AID 488912, 2010 | shares compounds with SENP7 inh;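 active = mean inhibition across replicates above about 50%, limit read from the data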
SENP6 confirm – SENP6 protease inhibitors, confirmation, biochemical, luminescence, single concentration; shares compounds with SENP7 inh; recombinant SENP6, Z-RLRGG-aminoluciferin luminescence; inhibition, % at 12.5 µM; 6,200 tested, 58% active
SENP7 confirm – SENP7 protease inhibitors, retest, confirmation, biochemical, luminescence, single concentration. 6,200 tested, 69% active. recombinant SENP7, Z-RLRGG-aminoluciferin luminescence, 40 min. inhibition, % at 12.5 µM. shares compounds with SENP7 inh
Casp3 SENP sel – caspase-3 protease inhibitors, confirmation, selectivity assay for SENP inhibitor project, biochemical, single concentration; shares compounds with SENP7 inh; purified caspase-3, Z-DEVD-aminoluciferin luminescence, 60 min; inhibition, % at 12.5 µM; 6,200 tested, 60% active;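 active = mean inhibition above about 50%, limit read from the data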
Target sequence (P42574 28-227 limits assumed): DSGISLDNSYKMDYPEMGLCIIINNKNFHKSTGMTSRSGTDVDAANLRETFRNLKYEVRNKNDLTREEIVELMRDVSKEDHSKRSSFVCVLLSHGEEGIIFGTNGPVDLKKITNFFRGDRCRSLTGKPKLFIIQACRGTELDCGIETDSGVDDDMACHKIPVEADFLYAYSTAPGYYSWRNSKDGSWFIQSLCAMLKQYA
SENP luc ctr – luminescence interference (SENP counter-screen); shares compounds with SENP7 inh; Pre-incubated SENP8/Z-RLRGG-aminoluciferin, luciferase luminescence interference; inhibition, % at 12.5 µM; 6,200 tested, 39% active; AID 488919;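 active = mean inhibition above about 50% when retested at one dose, limit read from the data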
A number is an active result; 0 = inactive; - = not tested or not shown. Shown are actives, neighbours in structure and some others; about 2.5% of the full set was active somewhere.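 Rule for the calls, unless noted: active = mean inhibition above about 50% in the one-dose retest (limit read from the data); inactive = the rest.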

SMILES	SENP7 inh	SENP1 FRET inh	SENP8 block-1	SENP6 block	SENP8 block-2	SENP8 confirm	SENP6 confirm	SENP7 confirm	Casp3 SENP sel	SENP luc ctr
COc1ccc(C(O)P(=O)(OCCC(C)C)c2ccc(N(C)C)cc2)cc1 (stereo unspecified)	0	0	0	0	0	-	-	-	-	-
COc1cc(C#N)c(N=C(SCC#N)N2CCOCC2)cc1OC	0	0	0	0	0	-	-	-	-	-
COc1ccc(-c2nc(-c3ccccn3)no2)cc1	100	0	0	98	97	0	101	104	100	98
CC(C)[C@H](NC(=O)[C@@H]1Cc2ccccc2CN1C(=O)OC(C)(C)C)C(=O)NCc1ccco1	0	0	0	0	0	-	-	-	-	-
COc1ccc(C(=O)NC(C)CCc2ccccc2)cc1[N+](=O)[O-] (stereo unspecified)	0	0	0	0	0	-	-	-	-	-
c1ccc(-c2noc(-c3cccnc3)n2)cc1	0	0	0	76	58	0	60	88	77	0
Cc1cccc(Nc2nnc(SCc3cn4ccsc4n3)s2)c1	61	0	0	56	0	0	0	72	0	55
CCS(=O)(=O)NCc1csc(-c2ccccc2)n1	0	0	0	0	0	-	-	-	-	-
CCCOc1ccc(CSc2nc3ccccc3[nH]2)cc1	95.3	0	0	90.9	87.6	92.4	97.4	102.3	87.5	57.6
O=C(O)C1CCCC2CN3CCc4c([nH]c5ccccc45)C3C(O)C21 (stereo unspecified)	0	0	0	0	0	-	-	-	-	-
O=c1oc(-c2ccccc2)cc2ccccc12	-	0	0	-	-	-	-	-	-	-
CCC(C)n1c(NC(=O)c2ccccc2)c(C#N)c2nc3ccccc3nc21 (stereo unspecified)	0	0	0	90	66	0	69	0	0	0
Cc1cccc2cc(-c3nc4ccc(C(=O)O)cc4[nH]3)c(=O)oc12	85.7	0	0	88.2	85.8	93.5	94.2	100.2	98.4	56.4
CC(C)OC(=O)CC1C(=O)NCCN1C(=S)NC(=O)c1cccs1 (stereo unspecified)	0	0	0	0	0	-	-	-	-	-
CN(C(=O)COC(=O)c1cccnc1Nc1ccccc1F)C1CCS(=O)(=O)C1 (stereo unspecified)	56	0	0	58	0	0	0	74	75	53
COc1ccc(N/C=C2\CCc3ccccc3C2=O)cc1	0	0	0	97	96	0	101	104	99	70
COc1ccc(C(=O)N=c2nc3ccccn3s2)cc1	98	0	0	95	90	88	91	96	82	0
CCCCCc1ccc(CC(=O)Nn2c(C)nc3ccccc3c2=O)cc1	0	0	0	0	0	-	-	-	-	-
COc1ccc(NC(=O)CN(C)C(=O)C2(c3ccccc3)CCCC2)cc1	0	0	0	0	0	-	-	-	-	-
N/C(=N/OC(=O)c1ccccc1Cl)c1nonc1N	98.5	0	0	96.9	95.9	99.8	100.8	103.5	99.2	97.5
COC(C[C@H](O)CC(=O)[C@H](C)OCc1ccccc1)OC	0	0	0	0	0	-	-	-	-	-
O=C1c2ccccc2C(=O)C1c1ccc(O)cc1	0	0	0	0	0	-	-	-	-	-
Cc1[nH]n(C2=NCCS2)c(=O)c1N=Nc1cccc(C(F)(F)F)c1	0	0	0	74	0	0	0	0	0	0
Cn1c(NC(=O)c2ccc(F)cc2)nc2ccccc21	78	0	0	80	65	0	75	95	86	0
Cc1csc2nc(CSc3nc4ccccc4o3)c(Br)n12	0	0	0	55.7	0	0	0	55.2	0	0
SMILES	SENP7 inh	SENP1 FRET inh	SENP8 block-1	SENP6 block	SENP8 block-2	SENP8 confirm	SENP6 confirm	SENP7 confirm	Casp3 SENP sel	SENP luc ctr
O=S(=O)(/N=C(/Nc1ccccc1F)c1ccccc1)c1ccccc1	0	0	0	0	0	-	-	-	-	-
Cc1ccc(O)c(C(=O)c2cc(C#N)c(=O)n(-c3c(C)n(C)n(-c4ccccc4)c3=O)c2)c1	0	0	0	0	0	-	-	-	-	-
O=C1CC(c2ccco2)CC(O)=C1C=NCCN1CCNCC1 (stereo unspecified)	0	0	0	0	0	-	-	-	-	-
CCOC(=O)NNc1ccc2nonc2c1[N+](=O)[O-]	0	-	-	64	61	66	80	0	0	0
COc1ccc(NC(=O)c2ccc3c(c2)OCO3)cc1Cl	93	0	0	80	83	0	88	99	88	0
O=C(OCc1c(Cl)cccc1Cl)c1ccccn1	0	0	0	0	0	-	-	-	-	-
CC(=O)C1=C(c2ccccc2)NC(=O)NC1c1cccs1 (stereo unspecified)	0	0	0	0	0	-	-	-	-	-
O=C(/C=C/Nc1ccccc1C(=O)O)c1cccs1	0	0	0	91.6	82.4	0	95.5	101.7	97.6	93.1
CCOc1ccc(C(=O)C(C)OC(=O)c2nc(Cl)ccc2Cl)cc1 (stereo unspecified)	0	0	0	0	0	-	-	-	-	-
O=C(Nc1ccc(-c2nc3ccccc3o2)cc1)C1CCCO1 (stereo unspecified)	90.8	0	0	94.0	80.0	91.0	92.1	99.9	93.3	0
CCS(=O)(=O)Nc1ccc(-c2nc3cccnc3s2)cc1	53	0	0	73	64	75	73	94	86	78
Cc1c(-c2ccccc2)nc2ccccc2c1C(=O)Nc1ccncc1	0	0	0	0	0	-	-	-	-	-
CC(C)CCN1CCN(Cc2nc(-c3ccc(F)cc3)cs2)CC1CCO (stereo unspecified)	0	0	0	0	0	-	-	-	-	-
O=C(c1cc(-c2ccc(Br)cc2)on1)N1CCCC1	0	0	0	55	0	0	0	0	0	0
